A selection: hits, their analogues and other compounds. The true share with any hit is near 4%.
TAAR1 agonist: agonists of human TAAR1; Q96RJ0; CHO RD-HGA16 TAAR1, Fluo-8 calcium fluorescence; vehicle wells 0%, saturating PEA agonist 100%; activation, % at 3 µM; actives 0.99% (n = 360,000);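 active = activation above the mean activation of all test compounds in the run plus 3 SD, cut at about 38% in these data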
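Test system: RD-HGA16 (CHO) cells co-expressing Gα16 and hTAAR1; dosing: one-point dosing at 3 µM (nominal); timing: 17-24 h seeding, 75 min 37 °C dye, 30 min RT; signal: kinetic Fluo-8 calcium fluorescence; read-out basis: % activation relative to PEA EC100 response; controls: DMSO and PEA EC100; replicates: n 1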
MPTP block: inhibitors of mitochondrial permeability transition pore; AID 602449; actives 1.4% (n = 360,000); isolated mouse mitochondria, Ca2+ swelling absorbance, 30 min; inhibition, % at 10 µM;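 active = inhibition of 50% or more, scaled per plate between neutral and stimulator controls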;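 note: 0% = DMSO wells given calcium and 100% = 1 mM EGTA wells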
GPR7 antagonist: blocks human GPR7 receptor signaling; P48145; GPR7-expressing cells, fluorescence antagonist assay; inhibition, % at 4.4 µM; actives 1.1% (n = 290,000); in the data active = inhibition above about 16%, passing the limit was not always enough;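 note: cells stimulated with the agonist NPW; 0% = agonist with vehicle and 100% = vehicle without agonist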
TAAR1 antag: human TAAR1 antagonism | Q96RJ0 | CHO RD-HGA16 TAAR1, Fluo-8 calcium fluorescence, antagonist | inhibition, % at 3 µM | actives 1.5% (n = 360,000) | AID 624466;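 active = inhibition above a per-plate cutoff, the mean inhibition of test compounds on that plate plus 3 SD, cut at about 49% in these data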;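 note: 0% = DMSO plus EC80 beta-PEA response and 100% = DMSO alone without agonist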
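System: CHO RD-HGA16 cells bearing hTAAR1. Reagent: EC80 β-phenethylamine stimulus. Schedule: seeding 17-24 h prior, 75-min 37 °C, 30-min RT dye loading. Signal: Fluo-8 intracellular calcium dye fluorescence, real-time kinetic reads. Read-out: % inhibition from peak post-agonist over basal fluorescence ratio. Benchmarks: vehicle wells and EC80 agonist wells. Replicates: n of 1.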
DAGLB inhibitor: diacylglycerol lipase beta (human) inhibition. Q8NCG7. AID 504411. HEK293T DAGLB membrane lysate, EnzChek fluorogenic substrate. actives 0.059% (n = 340,000). inhibition, % at 5.17 µM; in the data active = inhibition above about 34%;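 note: 0% = enzyme with vehicle and 100% = wells lacking enzyme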
Target sequence (Q8NCG7 whole entry, looked up): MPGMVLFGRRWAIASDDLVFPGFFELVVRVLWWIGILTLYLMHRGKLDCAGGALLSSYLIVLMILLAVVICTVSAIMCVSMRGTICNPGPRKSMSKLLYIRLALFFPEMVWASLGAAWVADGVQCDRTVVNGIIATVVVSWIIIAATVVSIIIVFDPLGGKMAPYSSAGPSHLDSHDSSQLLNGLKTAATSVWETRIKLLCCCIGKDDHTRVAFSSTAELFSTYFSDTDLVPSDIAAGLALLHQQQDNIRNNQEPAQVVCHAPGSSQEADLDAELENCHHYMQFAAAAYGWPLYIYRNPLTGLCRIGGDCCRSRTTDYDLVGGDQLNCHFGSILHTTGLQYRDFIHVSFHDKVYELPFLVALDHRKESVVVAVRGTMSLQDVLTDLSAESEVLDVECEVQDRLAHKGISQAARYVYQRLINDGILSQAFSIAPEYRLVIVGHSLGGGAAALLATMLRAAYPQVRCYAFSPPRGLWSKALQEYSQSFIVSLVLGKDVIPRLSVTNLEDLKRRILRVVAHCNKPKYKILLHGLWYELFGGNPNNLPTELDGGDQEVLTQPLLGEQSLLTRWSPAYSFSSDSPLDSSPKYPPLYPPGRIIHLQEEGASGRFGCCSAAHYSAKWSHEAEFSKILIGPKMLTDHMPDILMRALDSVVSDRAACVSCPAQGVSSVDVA
The depositor's hits bear a star; nt = not tested or not shown.

SMILES	TAAR1 agonist	MPTP block	GPR7 antagonist	TAAR1 antag	DAGLB inhibitor
O=c1c(-c2ccccc2)c(O)nc2ccccn12	4	0	19*	-7	0
CC(=O)N1CCC(O)(c2ccc3c(c2)OCO3)CC1	1	2	-10	-5	0
CC(C)N1CCN(c2ccc(OCC3COC(Cn4cncn4)(c4ccc(Cl)cc4Cl)O3)cc2)CC1 (centres undefined)	20	0	nt	61*	2
CCC(=O)N1CCC1(C)C(=O)Nc1ccc(OC(F)F)cc1 (centres undefined)	1	-2	nt	-13	nt
CCN(CC)c1ccc(-c2c(C#N)c(N)nc(OC)c2C#N)cc1	33	2	-8	57*	1
COc1ccc(C(=O)/C=C/c2ccc(O)cc2)c(O)c1C/C=C(\C)CCC=C(C)C	2	6	nt	-12	-8
C=CCN(c1ccccc1)S(=O)(=O)c1ccc(Cl)c(C(=O)OCC(=O)c2[nH]c(C)c(C(C)=O)c2C)c1	5	8	-14	50*	0
CC(C)CCN1C(=O)c2cccc3c(N)ccc(c23)C1=O	149*	1	nt	78*	-233
CN(C)c1ccc(NC(=O)c2cn(-c3ccccc3)nc2-c2cccs2)cc1	3	1	-3	18	-1
CCOC(=O)c1ccccc1NC(=O)COC(=O)C1CCN(S(=O)(=O)c2ccccc2C(=O)OC)CC1	11	-3	nt	49*	-4
CCN1C(=O)N[C@H]2C[C@H](C(=O)N3CCCC3)[C@H](C)[C@H](c3ccccc3)C[C@H]21	1	nt	nt	-19	nt
CC(=O)c1ccc(OCC(O)CNCc2ccc3c(c2)OCO3)cc1 (centres undefined)	4	3	-4	-11	-1
COc1ccc(N2CCN(c3c(S(=O)(=O)c4ccccc4)cnc4ccc(OC)cc34)CC2)cc1	-1	1	-8	31	-4
O=C(Nc1cccc(Cl)c1)Nc1ccc2nccnc2c1	47*	12	8	58*	-1
Cc1ccc(S(=O)(=O)N2C[C@H]3[C@H]4C(=O)N(Cc5ccccc5)C(=O)[C@H]4CC(=O)[C@H]3[C@@H]2c2cccc3ccccc23)cc1	0	2	nt	-3	nt
Cc1cccc(C)c1NC(=O)C(c1ccc(C(F)(F)F)cc1)n1c(=O)c(-c2ccccc2)nc2ccccc21 (centres undefined)	1	6	nt	-44	nt
CC1(C)Cc2c(sc(NC(=O)c3ccc4ncsc4c3)c2C(N)=O)C(C)(C)N1	5	0	-10	20	1
CC1CC(C)CN(CCOc2ccccc2-c2ccccc2)C1 (centres undefined)	5	2	25*	-21	0
N/C(=N\OC(=O)COc1ccc2ccccc2c1)c1ccccn1	48*	1	-13	23	-2
COc1ccc(-n2cc(CNCCN3CCOC3=O)c(-c3ccccc3Cl)n2)cc1	3	-1	-1	-34	-4
COc1cccc(NC(=O)Cc2ccccc2)c1	9	0	-10	17	0
CC(C)(C)OC(=O)C[C@@H]1C/C=C\C[C@H](CC(=O)N(CCO)Cc2ccccc2)C(=O)NC[C@@H](c2ccccc2)OC1=O	7	1	nt	12	-2
O=C(Nc1ccc(N2CCOCC2)cc1)Nc1ccc2nc(-c3ccco3)c(-c3ccco3)nc2c1	9	7	-17	49*	8
OC[C@@H]1CN(Cc2ccc(-c3ccccc3)cc2)C[C@H](n2cnc3c(Nc4ccccc4)ncnc32)O1	11	2	nt	51*	nt
CCN(CC)c1ccc(S(=O)(=O)N2CCOCC2)cc1NC(=O)COC(=O)/C=C/c1ccc(C)o1	8	-1	nt	65*	-3
SMILES	TAAR1 agonist	MPTP block	GPR7 antagonist	TAAR1 antag	DAGLB inhibitor
CC(C)C[C@H]1CN(CCCC[C@H]2CNC(=O)C(=O)N2CCc2ccc(O)cc2)C(=O)C(=O)N1Cc1ccccc1	0	-1	nt	-11	nt
O=C(Nc1ccc(F)cc1)C(CCc1ccccc1)N1CCN(C(=O)c2ccco2)CC1 (centres undefined)	6	2	nt	17	nt
CCOc1cccc(-c2c(C(=O)N/N=C/c3ccc(C)s3)nnn2-c2nonc2N)c1	53*	1	-14	-13	-1
O=C1[C@H]2[C@@H](c3ccccc3)N[C@]3(CCCN(Cc4ccc(C(F)(F)F)cc4)C3=O)[C@H]2C(=O)N1Cc1ccccc1	12	0	nt	50*	-3
COc1ccc(-c2csc(NC(=O)c3c(OC)cccc3OC)n2)cc1	6	0	-22	-44	-3
C[C@@H]1CCCCO[C@H](CN(C)C(=O)Cc2ccccc2)[C@H](C)CN([C@@H](C)CO)C(=O)c2cc(NC(=O)Nc3ccc(F)cc3)ccc2O1	0	0	nt	-17	-17
COc1ccc2ccccc2c1/C=N/NC(=O)c1nnn(-c2nonc2N)c1C(C)C	7	3	6	55*	0
O=C(NCCc1ccccc1)c1cc(-c2ccc3c(c2)OCO3)on1	38*	1	-10	11	1
